One experiment concerns SW480. In words: Cytotoxicity against human SW480 cells at 40 uM after 48 hrs by MTT assay. It is filed as functional, cell-based.
A further experiment has as its system SMMC-7721. Briefly: Cytotoxicity against human SMMC7721 cells at 40 uM after 48 hrs by MTT assay. It is filed as functional, cell-based. In general terms: Tetrazolium dyes change colour on reduction, which living cells bring about.
The test system of another experiment is A549. In words: Cytotoxicity against human A549 cells at 40 uM after 48 hrs by MTT assay. It is filed as functional, cell-based.
The target in experiment [1] is T1, Tyrosine-protein phosphatase non-receptor type 1 (Homo sapiens) (UniProt P18031).
T1 sequence (whole entry): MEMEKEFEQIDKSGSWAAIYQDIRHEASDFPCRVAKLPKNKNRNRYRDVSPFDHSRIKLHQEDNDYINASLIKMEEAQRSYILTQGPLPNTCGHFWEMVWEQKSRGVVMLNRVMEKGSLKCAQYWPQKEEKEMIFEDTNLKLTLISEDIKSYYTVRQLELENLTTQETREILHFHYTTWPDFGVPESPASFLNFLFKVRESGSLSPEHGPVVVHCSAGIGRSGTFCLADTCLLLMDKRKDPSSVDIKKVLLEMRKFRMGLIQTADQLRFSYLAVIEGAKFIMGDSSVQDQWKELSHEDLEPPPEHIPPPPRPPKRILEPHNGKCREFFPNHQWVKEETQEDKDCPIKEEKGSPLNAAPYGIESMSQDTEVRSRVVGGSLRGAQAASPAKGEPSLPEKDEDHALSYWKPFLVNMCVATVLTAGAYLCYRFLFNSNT
In words: Inhibition of recombinant human PTP1B at 40 uM using pNPP as substrate preincubated for 10 mins followed by substrate addition and measured after 30 mins at 5 mins time interval for 30 mins.

A further experiment has as its system RAW264.7. In words: Anti-inflammatory activity in mouse RAW264.7 cells assessed as inhibition of LPS-induced NO production at 40 uM. It is filed as functional, cell-based.
In the next experiment the test system is HL-60. In words: Cytotoxicity against human HL60 cells at 40 uM after 48 hrs by MTT assay. It is filed as functional, cell-based.
The subject of the next experiment is Mus musculus. Briefly: Antinociceptive activity in Kunming mouse model of acetic-acid-induced writhing assessed as inhibition of writhing numbers at 5 mg/kg measured for 30 mins relative to control. It is filed as functional. The conditions noted are these: for inhibition in vivo at 5 mg/kg: 0.5 h. The procedure, abridged:
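Acetic-acid-induced writhing model in Kunming mice (10 per group); doses 0.2, 1.0 and 5.0 mg/kg; vehicle-treated and morphine positive-control groups; inhibition of writhing relative to vehicle; mean ± SEM; one-way ANOVA with Bonferroni test. Animal work approved by institutional ethics committee.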
A general note: An intraperitoneal irritant provokes the stretching counted in writhing tests.

The next experiment concerns MCF7. Briefly: Cytotoxicity against human MCF7 cells at 40 uM after 48 hrs by MTT assay. The format is functional, cell-based.

The structures appear in SMILES notation. Calls of active or inactive are those of the source. The rule behind the calls is not given here.

Broadly, the inhibition in vivo is the drop in the measured response relative to a control, in per cent.

For the molecule `C=C1[C@@H]2CC[C@@H]3[C@@H](OC(C)=O)[C@@]2(C[C@@H](O)[C@@]2(O)[C@H]1C[C@H](O[C@@H]1O[C@H](CO)[C@@H](O)[C@H](O)[C@H]1O)C2(C)C)C[C@@]3(C)O`, the outcome with SW480, in the experiment on SMMC-7721, with A549, in the experiment with HL-60 and in the experiment with MCF7 was inactive. Moreover, the inhibition entry (in experiment [1]; with RAW264.7) was “inactive” in each case. The inhibition result with Mus musculus was “Active”.

In the case of `C=C1[C@@H]2CC[C@@H]3C[C@]2(C=C3C)C[C@@H](O)[C@@]2(O)[C@H]1C[C@H](O[C@@H]1O[C@H](CO)[C@@H](O)[C@H](O)[C@H]1O)C2(C)C`, the result in the experiment with SW480, in the experiment on SMMC-7721, in the experiment on A549, in the experiment on HL-60 and in the experiment on MCF7 was inactive. The inhibition entry (in experiment [1]; with RAW264.7) was “inactive” throughout.

Turning to `C[C@H]1[C@@H]2C[C@H](O[C@@H]3O[C@H](CO)[C@@H](O)[C@H](O)[C@H]3O)C(C)(C)[C@]23O[C@]12CC[C@@H]1C[C@@]2(C[C@H]3O)C[C@@]1(C)O`, the result with SW480, with SMMC-7721, with A549, in the experiment on HL-60 and in the experiment with MCF7 was inactive. Besides, the inhibition result (in experiment [1]; in the experiment with RAW264.7) was “inactive” throughout. Further, the inhibition result with Mus musculus is “Active”.

For the molecule `C=C1[C@@H]2CC[C@H]3C(C)=C[C@]2(C[C@@H](O)[C@@]2(O)[C@H]1C[C@H](O[C@@H]1O[C@H](CO)[C@@H](O)[C@H](O)[C@H]1O)C2(C)C)[C@@H]3O`, the outcome in the experiment with SW480, in the experiment with SMMC-7721, in the experiment on A549, in the experiment on HL-60 and in the experiment on MCF7 was inactive. The inhibition entry (in experiment [1]; in the experiment with RAW264.7) was “inactive” throughout. Moreover, in the experiment with Mus musculus, the inhibition in vivo at 5 mg/kg was determined as 50%.

As to `C=C1[C@@H]2CC[C@@H]3C[C@]2(C[C@@]3(C)O)[C@H](O)[C@@H](O)[C@@]2(O)[C@H]1C[C@H](O[C@@H]1O[C@H](CO)[C@@H](O)[C@H](O)[C@H]1O)C2(C)C`, the outcome in the experiment on SW480, in the experiment on SMMC-7721, in the experiment with A549, in the experiment on HL-60 and in the experiment on MCF7 was inactive. In addition, the inhibition result (in experiment [1]; in the experiment on RAW264.7) was “inactive” in each case.

For the molecule `C=C1[C@H]2C[C@H](O)C(C)(C)[C@@]2(O)[C@H](O)C[C@@]23C[C@@H](CC[C@@H]12)[C@](C)(O[C@@H]1O[C@H](CO)[C@@H](O)[C@H](O)[C@H]1O)C3`, the result in the experiment on SW480, with SMMC-7721, in the experiment on A549, with HL-60 and in the experiment with MCF7 was inactive. In addition, the inhibition result (in experiment [1]; in the experiment with RAW264.7) was “inactive” in each case. Moreover, the inhibition entry in the experiment with Mus musculus was “Active”.

As to `C=C1[C@@H]2CC[C@@H]3[C@@H](OC(C)=O)[C@@]2(C[C@@H](O)[C@@]2(O)[C@H]1C[C@H](O)C2(C)C)C[C@@]3(C)O[C@@H]1O[C@H](CO)[C@@H](O)[C@H](O)[C@H]1O`, the outcome in the experiment with SW480, in the experiment with SMMC-7721, with A549, in the experiment on HL-60 and in the experiment on MCF7 was inactive. Also, the inhibition entry (in experiment [1]; with RAW264.7) was “inactive” throughout. For the same molecule, in the experiment with Mus musculus, the inhibition in vivo at 5 mg/kg was more than 50%.

With `C=C1[C@@H]2CC[C@@H]3C[C@@]2(C[C@@H](O)[C@@]2(O)[C@H]1C[C@H](O)C2(C)C)C[C@@]3(C)O[C@@H]1O[C@H](CO)[C@@H](O)[C@H](O)[C@H]1O`, the result with SW480, in the experiment on SMMC-7721, in the experiment on A549, in the experiment on HL-60 and with MCF7 was inactive. Further, the inhibition entry (in experiment [1]; with RAW264.7) was “inactive” in each case. Also, the inhibition in vivo at 5 mg/kg in the experiment on Mus musculus was more than 50%.

Take `C=C1[C@H]2C[C@H](O)C(C)(C)[C@]2(O)CC[C@@]23C[C@@H](CC[C@@H]12)[C@](C)(O[C@@H]1O[C@H](CO)[C@@H](O)[C@H](O)[C@H]1O)C3`: the outcome in the experiment on SW480, in the experiment on SMMC-7721, with A549, in the experiment on HL-60 and with MCF7 was inactive. Besides, the inhibition entry (in experiment [1]; in the experiment on RAW264.7; with Mus musculus) was “inactive” in each case.

Take `CC1=C2CC[C@@H]3[C@@H](O)[C@@]2(C[C@@H](O)[C@@]2(O)[C@H]1C[C@H](O[C@@H]1O[C@H](CO)[C@@H](O)[C@H](O)[C@H]1O)C2(C)C)C[C@@]3(C)O`: the result with SW480, in the experiment with SMMC-7721, in the experiment with A549, in the experiment on HL-60 and with MCF7 was inactive. Besides, the inhibition entry (in experiment [1]; in the experiment with RAW264.7) was “inactive” throughout. Moreover, in the experiment with Mus musculus, the inhibition in vivo at 5 mg/kg was more than 50%.

On to `C=C1[C@@H]2CC[C@@H]3C[C@@]2(C[C@@H](O)[C@@]2(O)[C@H]1C[C@@H](O[C@@H]1O[C@H](CO)[C@@H](O)[C@H](O)[C@H]1O)C2(C)C)C[C@@]3(C)O`, for which the result with SW480, in the experiment with SMMC-7721, with A549, in the experiment on HL-60 and in the experiment with MCF7 was inactive. Moreover, the inhibition entry (in experiment [1]; in the experiment with RAW264.7) was “inactive” in each case. In addition, in the experiment on Mus musculus, the inhibition result was “Active”.

Turning to `C=C1[C@H]2C[C@H](O[C@@H]3O[C@H](CO)[C@@H](O)[C@H](O)[C@H]3O)C(C)(C)[C@]2(O)CC[C@@]23C[C@@](O)(CC[C@@H]12)[C@](C)(O)C3`, the result in the experiment with SW480, with SMMC-7721, in the experiment with A549, in the experiment with HL-60 and with MCF7 was inactive. Besides, the inhibition entry (in experiment [1]; with RAW264.7) was “inactive” in each case.

For `CC(=O)O[C@@H]1[C@H]2CC[C@H]3[C@@](C)(O)[C@@H]4C[C@H](O[C@@H]5O[C@H](CO)[C@@H](O)[C@H](O)[C@H]5O)C(C)(C)[C@@]4(O)[C@H](O)C[C@@]13C[C@@]2(C)O`, the outcome in the experiment with SW480, with SMMC-7721, in the experiment with A549, with HL-60 and in the experiment on MCF7 was inactive. In addition, the inhibition entry (in experiment [1]; in the experiment with RAW264.7; in the experiment on Mus musculus) was “inactive” each time.

As to `C=C1[C@H]2C[C@H](O)C(C)(C)[C@]2(O)CC[C@@]23C[C@@](O)(CC[C@@H]12)[C@](C)(O[C@@H]1O[C@H](CO)[C@@H](O)[C@H](O)[C@H]1O)C3`, the result in the experiment with SW480, with SMMC-7721, in the experiment with A549, in the experiment with HL-60 and with MCF7 was inactive. Moreover, the inhibition result (in experiment [1]; in the experiment with RAW264.7) was “inactive” each time. For the same molecule, the inhibition result in the experiment on Mus musculus was “Active”.

With `CC1(C)[C@@H](O[C@@H]2O[C@H](CO)[C@@H](O)[C@H](O)[C@H]2O)C[C@H]2[C@](C)(O)[C@@H]3CC[C@@H]4[C@@H](O)[C@@]3(C[C@@H](O)[C@@]21O)C[C@@]4(C)O`, the result with SW480, with SMMC-7721, in the experiment on A549, in the experiment on HL-60 and with MCF7 was inactive. Besides, the inhibition entry (in experiment [1]; with RAW264.7) was “inactive” each time. For the same molecule, in the experiment on Mus musculus, the inhibition in vivo at 5 mg/kg was more than 50%.
